Source: the array DNA melting data of Ke et al. (doi:10.1101/2024.01.08.574731)

Experiments:
[1] = folding enthalpy; higher = less favourable; fluorescence melt of hairpins on a sequencing array, two-state fit; settings: sodium 0.088 M
In short: (§1)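 Cy3 fluorescence of library hairpins on a sequenced MiSeq flow cell, with annealed Cy3 and quencher oligos, was imaged in 50 mM Na-HEPES pH 8.0, 25 mM NaCl in 2.5 °C steps up to 60 °C. Signals were normalised to pre-quench Cy3 and to control variants. Melting temperature and folding enthalpy came from bootstrapped two-state fits, inverse-variance combined over four replicates. Fitted temperatures were raised by 9.35 °C to match UV melts.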

[2] = melting temperature; fluorescence melt of hairpins on a sequencing array, two-state fit, raised by 9.35 °C to match UV melts; settings: sodium 0.088 M
In short: as §1

Sequence | folding enthalpy [1] [kcal/mol] | Tm [2] [°C]
GCAGTATCGAAAGATTGC (((..(((....)))))) | -20.5 | 34.9
GCAGTCGAAAGACCGTGC ((((((....)))..))) | -16.8 | 38.1
GCAGTCGAAAGACGCTGC ((((((....)))..))) | -21.6 | 55.6
GCAGTCGAAAGACTATGC ((((((....)))..))) | -17.8 | 46.2
GCAGTCGAAAGACTCTGC ((((((....)))..))) | -16.1 | 41.8
GCAGTCGGAAACGACCAC (..((((....))))..) | -8.16 | 32
GCAGTCGGAAACGACTAC (.(((((....))))).) | -13.4 | 41.7
GCAGTCGGAAACGGTTGC (((..((....))..))) | -25.8 | 42.4
GCAGTGCCGAAAGGCTGC (((..(((....)))))) | -14.8 | 49.8
GCAGTGCGAAAGCACAGC ((.((((....)))).)) | -17.1 | 68.2
GCAGTGCGAAAGCGTTGC (((..((....))..))) | -17.7 | 56.2
GCAGTGCGAAAGCTCAGC ((.(.((....)).).)) | -14.7 | 49.2
GCAGTGGGAAACCATTGC (((.(((....))).))) | -25.6 | 50.1
GCAGTTCGAAAGAATGC (((.(((....)))))) | -21.4 | 41.2
GCAGTTGGAAACAACCGC ((.((((....)))).)) | -23.6 | 44.1
GCATAAACGAAAGTTTGC (((..(((....)))))) | -18.5 | 37.4
GCATAAGGAAACCTATGC (((((.(....).))))) | -27.1 | 39.2
GCATAAGGAAACTTACGC ((.((((....)))).)) | -21.7 | 31.6
GCATACGAAAGTACGTGC ((((((....)))..))) | -18.1 | 34.4
GCATACGAAAGTATCTGC ((((((....)))..))) | -15.5 | 37.9
GCATACGAAAGTATTGC ((((((....))).))) | -25.1 | 45.7
GCATACTCGAAAGAGTGC (((..(((....)))))) | -16.8 | 39
GCATAGCGAAAGCACTGC (((..((....))..))) | -13.9 | 39.6

Sequence | folding enthalpy [1] [kcal/mol] | Tm [2] [°C]
GCATAGCGAAAGCGATGC ((((.((....)).)))) | -30.9 | 66.1
GCATAGCGAAAGCTCTGC (((.(((....))).))) | -45.2 | 49.4
GCATAGCGAAAGCTGCGC ((..(((....)))..)) | -21 | 61.3
GCATAGCGAAAGCTGTGC (((.(((....))).))) | -50.8 | 59.9
GCATAGGGAAACCTATGC (((((((....))))))) | -44.2 | 61.7
GCATATCGAAAGATTTGC (((.(((....))).))) | -37 | 46.8
GCATATGAAAATATGC ((((((....)))))) | -29.2 | 52.9
GCATATGGAAACACATGC ((((.((....)).)))) | -26.8 | 35.8
GCATATGGAAACGTATGC (((((.(....).))))) | -33.3 | 47
GCATCACGAAAGTGGTGC (((.(((....))).))) | -37.8 | 64.3
GCATCAGCGAAAGCTTGC (((..(((....)))))) | -13.2 | 41.3
GCATCAGGAAACCAATGC ((((..(....)..)))) | -12.1 | 23.8
GCATCCCCGAAAGGGTGC (((..(((....)))))) | -17.5 | 53.5
GCATCCGAAAGGACGTGC ((((((....)))..))) | -19.4 | 38.3
GCATCCGAAAGGAGATGC ((((((....)))..))) | -33.6 | 50.1
GCATCCGGAAACGGGTGC (((.(((....))).))) | -39.5 | 62.7
GCATCCTCGAAAGAGTGC (((..(((....)))))) | -19.1 | 33.1
GCATCGCGAAAGCAAAGC ((.(.((....)).).)) | -9.75 | 38.9
GCATCGCGAAAGCAACGC ((.(.((....)).).)) | -13.5 | 40.6
GCATCGCGAAAGCCCTGC (((..((....))..))) | -7.86 | 33
GCATCGCGAAAGCGAAGC ((.((((....)))).)) | -19.1 | 61.3
GCATCGGGAAACCAATGC ((((.((....)).)))) | -29 | 42.2
GCATCGGGAAACCGATAC (.(((((....))))).) | -13.7 | 41.5

Sequence | folding enthalpy [1] [kcal/mol] | Tm [2] [°C]
GCATCTCGAAAGAGTGC (((.(((....)))))) | -49.8 | 53.4
GCATGACGAAAGTCCTGC (((.(((....))).))) | -34.5 | 51
GCATGAGGAAACCCATGC (((((.(....).))))) | -36.8 | 48.6
GCATGAGGAAACTCATAC (.(((((....))))).) | -17.2 | 32.6
GCATGAGGAAACTCGTGC (((.(((....))).))) | -47.4 | 52.9
GCATGCGAAAGCAGTTGC ((((((....)))..))) | -16.5 | 43
GCATGCGAAAGCATCTGC ((((((....)))..))) | -13.4 | 47
GCATGCGAAAGCATTGC ((((((....))).))) | -21.3 | 57.9
GCATGCGCGAAAGCGTGC (((..(((....)))))) | -13.4 | 51.8
GCATGGAAACATGC (((((....))))) | -30.9 | 57.4
GCATGGCGAAAGCATTGC (((..((....))..))) | -20 | 49.6
GCATGGCGAAAGCCGAGC ((..(((....)))..)) | -17.1 | 55.7
GCATGGCGAAAGCCTCGC ((..(((....)))..)) | -13.4 | 43.7
GCATGGCGAAAGCCTGGC ((..(((....)))..)) | -18.4 | 53.4
GCATGGCGAAAGCGACGC ((.(.((....)).).)) | -12.7 | 38.3
GCATGGCGAAAGCTAGGC ((.(.((....)).).)) | -21.6 | 52.2
GCATGTCGAAAGACTGC (((.(((....)))))) | -35 | 56.1
GCATGTGGAAACACATAC (.(((((....))))).) | -14.9 | 38.6
GCATTACGAAAGTATTGC (((.(((....))).))) | -29.3 | 48.9
GCATTAGAAATAATGC ((((((....)))))) | -24.5 | 48.2
GCATTATCGAAAGATTGC (((..(((....)))))) | -14.4 | 30.6
GCATTCACGAAAGTGTGC (((..(((....)))))) | -18.2 | 37.6
GCATTCCGAAAGGACTGC (((.(((....))).))) | -22.2 | 50.8

Sequence | folding enthalpy [1] [kcal/mol] | Tm [2] [°C]
GCATTCCGAAAGGATTGC (((.(((....))).))) | -35.6 | 54.4
GCATTCGAAAGAAGATGC ((((((....)))..))) | -17.7 | 36.2
GCATTCGAAAGAATATGC ((((((....)))..))) | -24.8 | 36.1
GCATTCGAAAGAATGC ((((((....)))))) | -28.3 | 69.2
GCATTCGAAAGAATTTGC ((((((....)))..))) | -16.9 | 30.2
GCATTCGGAAACAAATGC (((((.(....).))))) | -28.9 | 38
GCATTCGGAAACGAACGC ((.((((....)))).)) | -37.2 | 46.7
GCATTCGGAAACGGATGC ((((.((....)).)))) | -36.9 | 54
GCATTCTCGAAAGAGTGC (((..(((....)))))) | -24.3 | 40.9
GCATTGCGAAAGCAGAGC ((..(((....)))..)) | -18.2 | 47.5
GCATTGCGAAAGCAGCGC ((..(((....)))..)) | -16.1 | 54.9
GCATTGCGAAAGCATTGC (((.(((....))).))) | -52.2 | 55.4
GCATTGCGAAAGCCAAGC ((.(.((....)).).)) | -9.84 | 28.6
GCATTGCGAAAGCCTTGC (((..((....))..))) | -25 | 39.3
GCATTGGGAAACCAGTGC (((.(((....))).))) | -34.4 | 50.7
GCATTTCCGAAAGGATGC (((..(((....)))))) | -21.6 | 38.4
GCATTTCGAAAGAACTGC (((.(((....))).))) | -32.1 | 43
GCATTTGAAAAAATGC ((((((....)))))) | -30.9 | 52.8
GCATTTGGAAACAAGTGC (((.(((....))).))) | -26.2 | 46.3
GCCAAAACGAAAGTTGGC (((..(((....)))))) | -30.7 | 51.4
GCCAAACGAAAGTTGGC (((.(((....)))))) | -34.5 | 56.8
GCCAAAGGAAACTTTGAC (.(((((....))))).) | -21.9 | 32.3
